Assay results from ChEMBL document CHEMBL4011626, “Structure-Based Optimization of Pyridoxal 5'-Phosphate-Dependent Transaminase Enzyme (BioA) Inhibitors that Target Biotin Biosynthesis in Mycobacterium tuberculosis” (J Med Chem, 2017).
Converted amounts (≈) assume the structure as drawn.

Key:
[1] = system: Mycobacterium tuberculosis; test: Inhibition of Bio-A underexpressed in Mycobacterium tuberculosis in presence of anhydrotetracycline after 9 days
Outline: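 BioA-overexpressing or BioA-underexpressing Mtb strains were pregrown in Sauton's with 1 μM biotin, washed twice, and seeded at OD580 0.03 in biotin-free medium with 200 ng/mL anhydrotetracycline to set BioA expression. Compounds were tested at 0.2–50 μM final at 37 °C. OD580 was read after 9 days. MIC is the concentration giving 50% inhibition. Triplicate, two biological replicates.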

[2] = system: Mycobacterium tuberculosis H37Rv; test: Inhibition of Bio-A in wild type Mycobacterium tuberculosis H37Rv after 9 days
Outline: (§1)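 Wild-type Mtb H37Rv was pregrown in Sauton's medium with 1 μM biotin to OD580 1.0–1.2, washed twice in biotin-free Sauton's, and seeded at OD580 0.03 without biotin. Compounds were tested at 0.2–50 μM final, with no-compound controls, at 37 °C. OD580 was read at 9 days. MIC is the concentration giving 50% inhibition. Triplicate, two biological replicates.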

[3] = system: Mycobacterium tuberculosis H37Rv; test: Inhibition of Bio-A in wild type Mycobacterium tuberculosis H37Rv in presence of biotin after 9 days
Outline: as §1, with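 “with 1 μM biotin added.” for “without biotin.”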

[4] = Inhibition of wild type Mycobacterium tuberculosis Bio-A using KAPA as substrate after 45 mins in presence of fluorescently labeled dethiobiotin tracer
[5] = system: Mycobacterium tuberculosis; test: Antibacterial activity against wild type Mycobacterium tuberculosis H37Rv after 14 days; assay type: functional; settings: 336 h

CC(=O)c1ccc(N2CCN(C(=O)CC(C)C)CC2)cc1
MIC50 [1]: > 50 µM
MIC50 [2]: > 50 µM

CC(=O)c1ccc(N2CCN(C(=O)c3cccc(Cl)c3)CC2)s1
MIC50 [1]: 1.1 µM
MIC50 [2]: 9.9 µM (≈ 3.45 µg/mL)

CN1Cc2cc(N3CCN(C(=O)c4cccc(Cl)c4)CC3)ccc2C1=O
MIC50 [1]: 1.2 µM
MIC50 [2]: 15.2 µM (≈ 5.62 µg/mL)

CC(=O)c1ccc(N2CCN(C(=O)c3ccc4c(c3)OCCO4)CC2)cc1
MIC50 [1]: 10.4 µM
MIC50 [2]: > 50 µM

CC(=O)c1ccc(N2CCN(C(=O)c3ccc(Cl)c(Cl)c3)CC2)cc1
MIC50 [1]: 1.9 µM
MIC50 [2]: 10.2 µM (≈ 3.85 µg/mL)

COC(=O)c1ccc(N2CCN(C(=O)c3cccc(Cl)c3)CC2)cc1
MIC50 [1]: > 50 µM
MIC50 [2]: > 50 µM

CC(=O)c1ccc(N2CCN(C(=O)c3ccc4c(c3)OCO4)CC2)cc1
MIC90 [3]: > 50 µM
IC50 [4]: 155 nM
MIC [5]: 26 µM (≈ 9.16 µg/mL)
MIC50 [1]: 0.4 µM
MIC90 [1]: 1.7 µM
MIC50 [2]: 5.6 µM (≈ 1.97 µg/mL)
MIC90 [2]: 23.4 µM (≈ 8.25 µg/mL)

CCC(=O)N1CCN(c2ccc(C(C)=O)cc2)CC1
MIC50 [1]: > 50 µM
MIC50 [2]: > 50 µM

C/C(=N\O)c1ccc(N2CCN(C(=O)c3cccc(Cl)c3)CC2)cc1
MIC50 [1]: 15.1 µM
MIC50 [2]: 20.4 µM (≈ 7.3 µg/mL)

O=C(c1cccc(Cl)c1)N1CCN(c2ccc(-c3ccno3)cc2)CC1
MIC50 [1]: 0.4 µM
MIC50 [2]: 6.7 µM (≈ 2.46 µg/mL)

O=C1CCc2cc(N3CCN(C(=O)c4ccc5c(c4)OCO5)CC3)ccc21
MIC50 [1]: 0.3 µM
MIC50 [2]: 1.7 µM (≈ 0.619 µg/mL)

Cc1noc(-c2ccc(N3CCN(C(=O)c4cccc(Cl)c4)CC3)cc2)n1
MIC50 [1]: > 50 µM
MIC50 [2]: > 50 µM

CC(=O)c1cccc(N2CCN(C(=O)c3cccc(Cl)c3)CC2)c1
MIC50 [1]: 26.6 µM
MIC50 [2]: > 50 µM

O=C(c1cccc(Cl)c1)N1CCN(c2ccc([N+](=O)[O-])cc2)CC1
MIC50 [1]: 4.7 µM
MIC50 [2]: 15.4 µM (≈ 5.33 µg/mL)

O=C(c1cccc(Cl)c1)N1CCN(c2ccc(-c3ccccn3)cc2)CC1
MIC50 [1]: > 50 µM
MIC50 [2]: > 50 µM

CCCCCC(=O)N1CCN(c2ccc(C(C)=O)cc2)CC1
MIC50 [1]: 10.6 µM
MIC50 [2]: 8.7 µM (≈ 2.63 µg/mL)

CCCC(=O)N1CCN(c2ccc(C(C)=O)cc2)CC1
MIC50 [1]: > 50 µM
MIC50 [2]: > 50 µM

O=C1OCc2cc(N3CCN(C(=O)c4cccc(Cl)c4)CC3)ccc21
MIC50 [1]: 1.8 µM
MIC50 [2]: 35 µM (≈ 12.5 µg/mL)

COc1ccc(-c2ccc(N3CCN(C(=O)c4cccc(Cl)c4)CC3)cc2)nc1
MIC50 [3]: > 50 µM
MIC50 [1]: 24.4 µM
MIC50 [2]: 22 µM (≈ 8.97 µg/mL)

CC(=O)c1ccc(-c2cn(Cc3cccc(Cl)c3)nn2)s1
MIC50 [1]: > 50 µM
MIC50 [2]: > 50 µM

CC(=O)c1ccc(N2CCC(C(=O)c3ccc4c(c3)OCO4)CC2)cc1
MIC50 [1]: > 50 µM
MIC50 [2]: > 50 µM

CC(=O)c1ccc(N2CCN(C(=O)c3cncc(Cl)c3)CC2)cc1
MIC50 [1]: > 50 µM
MIC50 [2]: > 50 µM

CC(=O)c1ccc(N2CCC(C(=O)c3cccc(Cl)c3)CC2)cc1
MIC50 [1]: 6.8 µM
MIC50 [2]: 4.1 µM (≈ 1.4 µg/mL)

O=C(c1cccc(Cl)c1)N1CCN(c2ccc3c(c2)COC3)CC1
MIC50 [1]: 12.8 µM
MIC50 [2]: 40.8 µM (≈ 14 µg/mL)

O=C1CCc2cc(N3CCN(C(=O)c4cccc(Cl)c4)CC3)ccc21
MIC50 [1]: 0.3 µM
MIC50 [2]: 4.4 µM (≈ 1.56 µg/mL)

Cn1nnnc1-c1ccc(N2CCN(C(=O)c3cccc(Cl)c3)CC2)cc1
MIC50 [1]: > 50 µM
MIC50 [2]: > 50 µM

CC(=O)c1ccc(-c2cn(Cc3cccc(Cl)c3)nn2)cc1
MIC50 [3]: > 50 µM
MIC50 [1]: 24.4 µM
MIC50 [2]: 22 µM (≈ 6.86 µg/mL)

CC(=O)c1ccc(N2CCN(C(=O)c3cccc(Cl)c3)CC2)cc1
MIC50 [1]: 0.5 µM
MIC50 [2]: 5.1 µM (≈ 1.75 µg/mL)

CC(=O)c1ccc(N2CCN(C(=O)c3cc(Cl)cc(Cl)c3)CC2)cc1
MIC50 [1]: > 50 µM
MIC50 [2]: > 50 µM

COc1cc(Cl)cc(C(=O)N2CCN(c3ccc(C(C)=O)cc3)CC2)c1
MIC50 [1]: 18.3 µM
MIC50 [2]: 28.6 µM (≈ 10.7 µg/mL)

N#Cc1ccc(N2CCN(C(=O)c3cccc(Cl)c3)CC2)cc1
MIC50 [1]: 44.8 µM
MIC50 [2]: 18.5 µM (≈ 6.03 µg/mL)

CC(=O)c1ccc(N2CCN(C(=O)c3cnn(C)c3)CC2)cc1
MIC50 [1]: 11.3 µM
MIC50 [2]: > 50 µM

CC(=O)c1ccc(N2CCN(C(=O)c3ccc4c(c3)OCCCO4)CC2)cc1
MIC50 [1]: 21.1 µM
MIC50 [2]: > 50 µM

CC(=O)c1ccc(N2CCN(C(=O)c3cccnc3)CC2)cc1
MIC50 [1]: 14.6 µM
MIC50 [2]: > 50 µM

CC(=O)c1ccc(N2CCN(C(=O)c3cscn3)CC2)cc1
MIC50 [1]: > 50 µM
MIC50 [2]: > 50 µM
